Diaphorase inh: inhibits diaphorase or chemically oxidizes, flagging diaphorase assay artifacts. diaphorase resazurin-to-resorufin fluorescence, NADH, 16 min; bacterial (C. kluyveri) enzyme, not human. inhibition, % at 20 µM. 0.69% of 190,000 active. AID 1217;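 active = primary screen inhibition at 20 µM above a set limit, cut at about 50% in these data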;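 also: plate controls were DMSO with full reaction for no effect and wells lacking NADH for full effect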
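Assay system: diaphorase enzyme from Clostridium kluyveri; Input: enzyme working solution with 0.14 U/mL diaphorase; Timing: 16 min at room temperature; Technique: resorufin fluorescence, excitation 544 nm, emission 590 nm; Benchmarks: positive control minus NADH, DMSO neutral control.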
TbHK1 inh: T. brucei hexokinase 1 inhibition. recombinant TbHK1, G6PDH-coupled NADH A340. AID 1430. inhibition, % at 10 µM. 0.11% of 220,000 active;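 active = inhibition of 50% or more in the single-dose primary screen; inactive = inhibition below 50%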
HKDC1 inh: HKDC1 (human) hexokinase inhibition; Q2TB90; recombinant HKDC1, G6PDH/diaphorase resazurin coupled fluorescence; inhibition, % at 20 µM; 0.16% of 340,000 active;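 active = inhibition above about 35% when tested at 20 µM, limit read from the data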;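 also: plate controls were DMSO wells with enzyme for no effect and DMSO wells lacking enzyme for full effect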
Target sequence (Q2TB90 whole entry, looked up): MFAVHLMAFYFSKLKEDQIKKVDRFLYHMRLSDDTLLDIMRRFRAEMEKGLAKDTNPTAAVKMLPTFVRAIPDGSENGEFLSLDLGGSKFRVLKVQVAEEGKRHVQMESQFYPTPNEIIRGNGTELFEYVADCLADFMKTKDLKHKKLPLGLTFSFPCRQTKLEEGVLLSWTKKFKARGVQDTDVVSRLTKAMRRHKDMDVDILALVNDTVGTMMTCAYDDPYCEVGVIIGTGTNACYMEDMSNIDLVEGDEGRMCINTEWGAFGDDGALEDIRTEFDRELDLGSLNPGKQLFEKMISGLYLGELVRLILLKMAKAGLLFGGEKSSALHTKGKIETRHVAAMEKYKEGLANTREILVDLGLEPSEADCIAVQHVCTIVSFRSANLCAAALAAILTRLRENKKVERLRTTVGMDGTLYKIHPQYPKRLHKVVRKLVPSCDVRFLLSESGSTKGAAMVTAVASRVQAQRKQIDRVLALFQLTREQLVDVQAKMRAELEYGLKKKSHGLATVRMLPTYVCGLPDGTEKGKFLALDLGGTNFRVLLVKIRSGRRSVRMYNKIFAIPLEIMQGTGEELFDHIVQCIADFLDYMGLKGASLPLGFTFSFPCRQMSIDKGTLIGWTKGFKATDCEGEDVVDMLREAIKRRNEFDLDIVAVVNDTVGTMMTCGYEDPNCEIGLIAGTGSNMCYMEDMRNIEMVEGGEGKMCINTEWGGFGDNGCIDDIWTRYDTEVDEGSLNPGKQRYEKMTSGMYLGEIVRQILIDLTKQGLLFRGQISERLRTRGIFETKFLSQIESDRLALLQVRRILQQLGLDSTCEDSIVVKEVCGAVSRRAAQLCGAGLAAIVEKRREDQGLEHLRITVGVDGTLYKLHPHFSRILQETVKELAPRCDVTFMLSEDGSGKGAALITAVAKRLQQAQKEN
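Test system: recombinant HKDC1 (HK5) hexokinase enzyme, produced in-house; Amount: enzyme 5 µg/mL final; Buffer or medium: Tris pH 8.0 buffer with MgCl2, Tween-20, BSA, BME; Reagent: glucose and ATP substrates; Doses: 20 µM test compound, 1% DMSO; Incubation: 90 min reaction incubation at room temperature, dark; Detection: resorufin fluorescence at 613 nm.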
G6PDH counter: L. mesenteroides G6PDH inhibition counter-screen; Purified L. mesenteroides G6PDH, diaphorase/resazurin coupled fluorescence, 45 min; inhibition, % at 5 µM; 0.12% of 200,000 active; in the data active = inhibition above about 50%
PfGluPho inh: PfG6PD (Plasmodium falciparum) enzyme inhibition | inhibition, % at 20 µM | 0.78% of 350,000 active | PfGluPho enzyme, NADPH resazurin-diaphorase fluorescence;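 active = inhibition reaching at least a set limit at 20 µM in the primary screen, cut at about 59% in these data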;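 also: 0% = DMSO wells with substrate and 100% = DMSO wells lacking glucose-6-phosphate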
PfG6PD confirm: confirmation of Plasmodium falciparum G6PD inhibitors. shares compounds with PfGluPho inh. recombinant PfGluPho, NADPH-diaphorase-resazurin fluorescence. inhibition, % at 20 µM. 34% of 2,400 active. AID 504753;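 active = inhibition of at least 50% at 20 µM in any single replicate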;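 also: 0% = DMSO with substrate and 100% = DMSO lacking glucose-6-phosphate substrate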
Diaph ctr 10uM: inhibits diaphorase or oxidizes, flagging false PfG6PD hits; AID 504862; 39% of 820 active; inhibition, % at 20 µM; shares compounds with PfGluPho inh; diaphorase-coupled resazurin reduction, fluorescence, NADPH 10 uM;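 active = average inhibition reaching 50% or more with the compound at 20 µM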;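 also: resorufin red fluorescence formed as diaphorase reduces resazurin using NADPH; 0% = DMSO with enzyme and 100% = DMSO without enzyme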
Diaphorase 30uM: inhibits diaphorase or oxidizes, flagging false PfG6PD hits; Diaphorase/resazurin coupled assay, resorufin fluorescence, 30 uM NADPH; shares compounds with PfGluPho inh; AID 504863; 29% of 820 active; inhibition, % at 20 µM;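 active = inhibition averaging 50% or more, tested at 20 µM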;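 also: 0% = DMSO with enzyme and 100% = DMSO wells lacking diaphorase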
An asterisk follows results filed as active. Hits are enriched below; roughly 1.3% of the tested compounds scored in any of these assays.

For O=[N+]([O-])c1ccc(O)c(/C=N/n2c(-c3ccccc3)n[nH]c2=S)c1 the results were HKDC1 inh 3.9 and PfGluPho inh 12.5.
Screening CCOc1ccc2c(c1)C(=O)C(=O)N2CC1COc2ccccc2O1 (centres undefined) returned HKDC1 inh 24.1, PfGluPho inh 62.9* and PfG6PD confirm 10.9.
CCOc1ccc(-c2nnc(SCc3nnc(-c4ccccc4)o3)n2-c2ccccc2F)cc1 was read as Diaphorase inh 26.7, TbHK1 inh 3.5, HKDC1 inh 3.2, G6PDH counter 12.5, PfGluPho inh 84.6* and PfG6PD confirm 37.4.
O=C(CSc1nnc(SCc2cccc3ccccc23)s1)N/N=C/c1c[nH]c2ccccc12 was read as Diaphorase inh 22.6, TbHK1 inh -18.6, HKDC1 inh 11.8, G6PDH counter -40.4 and PfGluPho inh 42.4.
For Cc1ccc(S(=O)(=O)N2CCOCC2)cc1NC(=O)CSc1ccc(Cl)cc1 the results were HKDC1 inh -1.8 and PfGluPho inh -0.3.
For Cc1ccc(C(=O)/C=C/Nc2ccc3c(c2)OCO3)cc1 the results were Diaphorase inh -0.4, TbHK1 inh -1.8, HKDC1 inh -4.4, G6PDH counter 3.7 and PfGluPho inh 16.6.
Screening COc1ccc(CN(Cc2cccn2C)S(=O)(=O)c2ccc(C)cc2)cc1 returned TbHK1 inh -0.1, HKDC1 inh 2.5, PfGluPho inh 66.4* and PfG6PD confirm 2.2.
Cc1cccc(C(=O)Nc2scc(-c3ccc(Br)cc3)c2C(=O)O)c1 was read as HKDC1 inh 20.8 and PfGluPho inh 51.6.
`COc1ccc(NS(=O)(=O)c2cc(NC(=O)c3sccc3C)ccc2N2CCOCC2)cc1` gave TbHK1 inh -1.2, HKDC1 inh -1.1 and PfGluPho inh 14.6.
`COc1ccc(C(C)=O)cc1CN1C(=O)NC2(CCCC2)C1=O` gave Diaphorase inh 4.4, TbHK1 inh -0.3, HKDC1 inh -14.0, G6PDH counter 3.8 and PfGluPho inh -0.4.
For COCCN1C=C2C(=O)C(C)(OC(=O)CCc3ccccc3)C(=O)C=C2C=C1c1ccc(C#N)cc1 (centres undefined) the results were TbHK1 inh -25.9, HKDC1 inh 24.6, PfGluPho inh 62.1* and PfG6PD confirm 22.1.
For COc1cccc(-c2[nH]nc3c2C(c2ccsc2)C(C#N)=C(N)O3)c1 (centres undefined) the results were Diaphorase inh 42.4, TbHK1 inh -4.5, HKDC1 inh 14.7, G6PDH counter 2.4, PfGluPho inh 60.6* and PfG6PD confirm 34.4.
Cn1c(CSc2nc3ccccc3n2C)nc2ccccc21 was read as Diaphorase inh -2.5, TbHK1 inh -0.3, HKDC1 inh -0.4, G6PDH counter 1.3, PfGluPho inh 78.0* and PfG6PD confirm 45.0.
`N#Cc1ccccc1Sc1ccccc1N` gave Diaphorase inh 15.4, TbHK1 inh -4.1, HKDC1 inh 4.6, G6PDH counter 3.7 and PfGluPho inh 2.3.
Cc1[nH]n(-c2ccccc2)c(=S)c1C=NCCCN=Cc1c(C)[nH]n(-c2ccccc2)c1=S was read as Diaphorase inh 12.6, TbHK1 inh -2.1, HKDC1 inh -30.6, G6PDH counter 6.1, PfGluPho inh 61.9* and PfG6PD confirm 27.0.
C/C(CC(=O)N1CCN(C=O)CC1)=N\NC(=O)c1ccc([N+](=O)[O-])cc1 was read as TbHK1 inh -4.7, HKDC1 inh -12.0, G6PDH counter 2.6 and PfGluPho inh -9.4.
For CCN(CC)S(=O)(=O)c1ccc(N2CCCCC2)c(NC(=O)/C(C#N)=C/c2ccc(OC)cc2)c1 the results were Diaphorase inh 21.7, TbHK1 inh -15.9, HKDC1 inh -6.5, G6PDH counter 4.2 and PfGluPho inh 2.0.
`COC(=O)c1c(C)[nH]c(C)c1-c1ccccc1Cl` gave Diaphorase inh 12.0, TbHK1 inh 6.0, HKDC1 inh 0.6, G6PDH counter 9.0 and PfGluPho inh 14.2.
For O=C1c2ccccc2C(=O)c2c1oc(C(F)(F)F)c2C(=O)c1ccccc1 the results were Diaphorase inh 6.0, TbHK1 inh 1.3, HKDC1 inh 17.2, G6PDH counter 57.4*, PfGluPho inh 74.3* and PfG6PD confirm 16.2.
`COc1ccccc1NC(=O)CSc1nnc(NC(=O)C2CCC2)s1` gave HKDC1 inh 0.0 and PfGluPho inh -5.8.
Screening Nc1ccccc1SSc1ccccc1N returned TbHK1 inh -6.1, HKDC1 inh -23.5, PfGluPho inh 68.8* and PfG6PD confirm 44.1.
`COc1ccc2c3c(ccc2c1)C(=O)/C(=C/O)CC3` gave HKDC1 inh 24.7, PfGluPho inh 69.3* and PfG6PD confirm 45.4.
Screening CCc1cc2c(=O)c(-c3nc(C)cs3)coc2cc1O returned TbHK1 inh -9.0, HKDC1 inh -5.7, PfGluPho inh 76.0* and PfG6PD confirm 29.6.
`CCCCOn1c(C)c(C(=O)OCC)c2c3nonc3ccc21` gave TbHK1 inh -0.9, HKDC1 inh -0.4 and PfGluPho inh 3.2.
COc1ccc2c(c1)c(C(=O)N/N=C/c1cccc(Br)c1)c(C)n2C was read as TbHK1 inh -46.7, HKDC1 inh 8.6, PfGluPho inh 115.2*, PfG6PD confirm 87.2*, Diaph ctr 10uM 87.8* and Diaphorase 30uM 64.6*.
`O=C(COc1ccccc1)NCC(=O)N/N=C/c1cc(Br)ccc1OCc1ccccc1` gave Diaphorase inh 16.6, TbHK1 inh 2.5, HKDC1 inh -0.5, G6PDH counter 2.3, PfGluPho inh 81.3* and PfG6PD confirm 28.6.
Screening O=C1CN(C(=O)COC(=O)CCC(=O)c2ccc(Cl)cc2)c2ccccc2N1 returned HKDC1 inh -6.1 and PfGluPho inh 2.3.
For O=C(c1cnn2c(C(F)(F)F)cc(-c3cccs3)nc12)N1CCCC1 the results were TbHK1 inh -33.9, HKDC1 inh -3.1 and PfGluPho inh -5.7.
Screening CCCN(CCC)CCNC(=O)Cn1cnc2sc(C)c(S(=O)(=O)N3CCOCC3)c2c1=O returned TbHK1 inh 4.4, HKDC1 inh -4.2 and PfGluPho inh 1.8.
`CCn1c(SCC(=O)NC2CC2)nnc1-c1csc(C)c1` gave HKDC1 inh -5.5 and PfGluPho inh -0.2.
